Source: ChEMBL document CHEMBL3525985, “Regiospecificity and stereospecificity of human UDP-glucuronosyltransferases in the glucuronidation of estriol, 16-epiestriol, 17-epiestriol, and 13-epiestradiol” (Drug Metab Dispos, 2013)

Key:
Assay type in all cases: ADME
[1] = target: T1, UDP-glucuronosyltransferase 1A3 (Homo sapiens, UniProt P35503); experiment: Drug metabolism assessed as recombinant human C-terminal His-tagged UGT1A3-mediated 13-epiestradiol-3-glucuronide formation at 200 uM after 15 to 60 mins by HPLC analysis in presence of UDPGA; conditions: recombinant enzyme
T1 sequence (P35503 whole entry): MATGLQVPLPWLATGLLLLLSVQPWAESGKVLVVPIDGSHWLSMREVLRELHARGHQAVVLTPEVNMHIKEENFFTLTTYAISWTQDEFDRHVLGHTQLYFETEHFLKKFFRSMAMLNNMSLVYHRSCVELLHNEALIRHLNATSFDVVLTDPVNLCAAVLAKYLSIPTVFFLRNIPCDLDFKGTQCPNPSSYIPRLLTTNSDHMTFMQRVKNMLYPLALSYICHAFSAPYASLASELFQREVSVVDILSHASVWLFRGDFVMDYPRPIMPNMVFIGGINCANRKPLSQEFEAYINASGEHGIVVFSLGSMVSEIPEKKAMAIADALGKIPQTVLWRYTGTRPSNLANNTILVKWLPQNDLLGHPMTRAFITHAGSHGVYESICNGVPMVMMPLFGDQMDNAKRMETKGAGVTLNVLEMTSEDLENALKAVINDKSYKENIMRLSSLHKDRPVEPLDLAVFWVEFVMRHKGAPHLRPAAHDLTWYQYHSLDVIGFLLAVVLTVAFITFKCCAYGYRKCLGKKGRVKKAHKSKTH
In short: (§1)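 Screening at a single substrate concentration of 200 μM, in triplicate. The reaction used 5 or 50 µg of UGT-enriched insect cell membranes in 50 mM phosphate pH 7.4 with 10 mM MgCl₂ and 5 mM UDPGA, 10% final DMSO. Incubation was 15–60 min at 37°C. Perchloric acid stopped the reaction and supernatants were analysed by HPLC. Controls lacked UDPGA. Rates were normalized to relative UGT expression level.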

[2] = target: T2, UDP-glucuronosyltransferase 2B17 (Homo sapiens, UniProt O75795); experiment: Drug metabolism assessed as recombinant human C-terminal His-tagged UGT2B17-mediated estradiol-17-glucuronide formation at 200 uM after 15 to 60 mins by HPLC analysis in presence of UDPGA; conditions: recombinant enzyme; in short: as §1
T2 sequence (O75795 whole entry): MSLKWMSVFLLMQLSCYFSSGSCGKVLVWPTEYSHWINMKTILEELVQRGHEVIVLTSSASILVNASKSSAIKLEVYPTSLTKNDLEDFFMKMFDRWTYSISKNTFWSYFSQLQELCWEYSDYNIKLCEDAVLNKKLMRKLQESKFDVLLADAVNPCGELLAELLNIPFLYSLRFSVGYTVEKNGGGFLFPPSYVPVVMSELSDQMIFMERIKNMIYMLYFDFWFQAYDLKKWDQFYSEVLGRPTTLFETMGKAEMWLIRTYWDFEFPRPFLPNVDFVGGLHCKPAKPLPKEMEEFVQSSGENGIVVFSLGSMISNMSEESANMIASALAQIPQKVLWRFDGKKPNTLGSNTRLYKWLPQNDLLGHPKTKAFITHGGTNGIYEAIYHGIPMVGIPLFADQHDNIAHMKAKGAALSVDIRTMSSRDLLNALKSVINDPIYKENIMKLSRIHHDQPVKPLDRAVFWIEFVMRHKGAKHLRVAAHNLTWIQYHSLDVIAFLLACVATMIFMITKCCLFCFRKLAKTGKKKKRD

[3] = target: T3, UDP-glucuronosyltransferase 1A4 (Homo sapiens, UniProt P22310); experiment: Drug metabolism assessed as recombinant human C-terminal His-tagged UGT1A4-mediated estriol-16-glucuronide formation after 15 to 60 mins by Michaelis-Menten equation analysis in presence of UDPGA; conditions: recombinant enzyme
T3 sequence (P22310 whole entry): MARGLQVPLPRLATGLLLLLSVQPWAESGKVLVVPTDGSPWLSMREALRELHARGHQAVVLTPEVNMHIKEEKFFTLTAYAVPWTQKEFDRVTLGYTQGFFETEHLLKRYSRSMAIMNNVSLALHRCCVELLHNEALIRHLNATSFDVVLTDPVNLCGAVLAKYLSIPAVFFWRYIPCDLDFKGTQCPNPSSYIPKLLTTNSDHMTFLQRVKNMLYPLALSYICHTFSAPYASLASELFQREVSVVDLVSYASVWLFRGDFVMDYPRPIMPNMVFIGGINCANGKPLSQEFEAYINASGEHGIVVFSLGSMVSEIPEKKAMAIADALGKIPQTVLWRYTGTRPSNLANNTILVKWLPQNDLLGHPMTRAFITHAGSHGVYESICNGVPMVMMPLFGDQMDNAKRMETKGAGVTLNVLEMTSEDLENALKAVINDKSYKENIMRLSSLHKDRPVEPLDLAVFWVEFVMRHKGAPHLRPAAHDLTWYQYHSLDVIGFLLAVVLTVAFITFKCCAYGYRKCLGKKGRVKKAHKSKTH

Liver microsome [4] = experiment: Drug metabolism in human liver microsomes assessed as 17-epiestriol-3-glucuronide formation after 15 to 60 mins by Michaelis-Menten equation analysis in presence of UDPGA
In short: (§2)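 Pooled human liver microsomes (30 donors), 0.5 or 10 µg, with alamethicin at 5% of total protein. Incubated with 50 mM phosphate pH 7.4, 10 mM MgCl₂, 5 mM UDPGA and 10% DMSO for 15–60 min at 37°C. Each glucuronide regioisomer quantified by HPLC, in triplicate, with substrate consumption at or below 10%.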

Liver microsome [5] = experiment: Drug metabolism in human liver microsomes assessed as 17-epiestriol-16-glucuronide formation after 15 to 60 mins by Michaelis-Menten equation analysis in presence of UDPGA; in short: as §2

C[C@@]12CC[C@@H]3c4ccc(O)cc4CC[C@H]3[C@@H]1CC[C@@H]2O
Drug metabolism [1]: metabolite_detected

C[C@]12CC[C@@H]3c4ccc(O)cc4CC[C@H]3[C@@H]1CC[C@@H]2O [ESTRADIOL]
Drug metabolism [2]: metabolite_detected

C[C@]12CC[C@@H]3c4ccc(O)cc4CC[C@H]3[C@@H]1C[C@@H](O)[C@@H]2O [ESTRIOL]
Drug metabolism [3]: 4 pmol/min/mg

C[C@]12CC[C@@H]3c4ccc(O)cc4CC[C@H]3[C@@H]1C[C@@H](O)[C@H]2O
Km (Liver microsome [4]): 380 µM
Vmax (Liver microsome [4]): 805 pmol/min/mg
Km (Liver microsome [5]): 7.8 µM
Vmax (Liver microsome [5]): 128 pmol/min/mg
